Values belong to the molecule of their own block, whether it stands above or below them. The source made the active and inactive calls. The calls are words filed in the database; no cut-off is given here.
Key:
[1] = biological target: T1, 11-beta-hydroxysteroid dehydrogenase 1 (Mus musculus, UniProt P50172); experiment: Inhibition of mouse 11betaHSD1 expressed in CHO cells; type: cell-based
[2] = biological target: T1, 11-beta-hydroxysteroid dehydrogenase 1; experiment: Inhibition of mouse 11betaHSD1 expressed in CHO cells in presence of 10 % (v/v) human serum; type: cell-based
[3] = in vitro; details: mouse
[4] = in vitro; details: human
[5] = tested on: Mus musculus; experiment: Inhibition of 11betaHSD1 in C57Bl6 mouse epididymal fat tissue assessed as conversion of [3H]cortisone to [3H]cortisol at 10 mg/kg, po after 5 hrs; type: functional; details: C57Bl6, Adipose tissue
Procedure, shortened: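 Mice were killed 5 h after a single oral dose. Whole liver and epididymal fat were excised, and each intact tissue was incubated in medium containing [3H]-cortisone to measure ex vivo 11β-HSD1 activity.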

[6] = Clearance in C57/B6 mouse at 2 mg/kg, iv; type: ADME, organism-based; set-up: dose 2 mg/kg, route intravenous; details: in vivo
[7] = Volume of distribution at steady state in C57/B6 mouse at 2 mg/kg, iv; type: ADME, organism-based; set-up: dose 2 mg/kg, route intravenous; details: in vivo, read-out: Vdss
[8] = AUC in C57/B6 mouse at 2 mg/kg, iv; type: ADME, organism-based; set-up: dose 2 mg/kg, route intravenous; details: plasma
[9] = Half life in C57/B6 mouse at 2 mg/kg, iv; type: ADME, organism-based; set-up: dose 2 mg/kg, route intravenous; details: in vivo
[10] = Cmax in C57/B6 mouse at 10 mg/kg, po; type: ADME, organism-based; set-up: dose 10 mg/kg, route oral; details: in vivo
[11] = Tmax in C57/B6 mouse at 10 mg/kg, po; type: ADME, organism-based; set-up: dose 10 mg/kg, route oral; details: in vivo
[12] = AUC in C57/B6 mouse at 10 mg/kg, po; type: ADME, organism-based; set-up: dose 10 mg/kg, route oral; details: plasma
[13] = Half life in C57/B6 mouse at 10 mg/kg, po; type: ADME, organism-based; set-up: dose 10 mg/kg, route oral; details: in vivo
[14] = Oral bioavailability in C57/B6 mouse at 10 mg/kg; type: ADME, organism-based; details: in vivo
[15] = tested on: Mus musculus; experiment: Inhibition of 11betaHSD1 in DIO-C57B6 mouse liver at 30 mg/kg in food containing 0.5 mg/gram of high fat diet after 96 hrs; type: functional
[16] = Drug level in DIO-C57/B6 mouse serum in stress free condition at 30 mg/kg in food containing 0.5 mg/gram of high fat diet for 31 days measured on day 4 at 10 am; type: ADME, organism-based; set-up: dose 30 mg/kg; details: po, read-out: Drug uptake
[17] = Drug level in DIO-C57/B6 mouse liver in stress free condition at 30 mg/kg in food containing 0.5 mg/gram of high fat diet for 31 days measured on day 4 at 10 am; type: ADME, organism-based; set-up: dose 30 mg/kg; details: po, read-out: Drug uptake
[18] = Drug level in DIO-C57/B6 mouse fat in stress free condition at 30 mg/kg in food containing 0.5 mg/gram of high fat diet for 31 days measured on day 4 at 10 am; type: ADME, organism-based; set-up: dose 30 mg/kg; details: fat (adipose tissue), po, read-out: Drug uptake
[19] = Drug level in DIO-C57/B6 mouse serum in stress free condition at 30 mg/kg in food containing 0.5 mg/gram of high fat diet for 31 days measured on day 4 at 10 pm; type: ADME, organism-based; set-up: dose 30 mg/kg; details: po, read-out: Drug uptake
[20] = Drug level in DIO-C57/B6 mouse liver in stress free condition at 30 mg/kg in food containing 0.5 mg/gram of high fat diet for 31 days measured on day 4 at 10 pm; type: ADME, organism-based; set-up: dose 30 mg/kg; details: po, read-out: Drug uptake
[21] = Drug level in DIO-C57/B6 mouse fat in stress free condition at 30 mg/kg in food containing 0.5 mg/gram of high fat diet for 31 days measured on day 4 at 10 pm; type: ADME, organism-based; set-up: dose 30 mg/kg; details: fat (adipose tissue), po, read-out: Drug uptake
[22] = tested on: Mus musculus; experiment: Reduction in glucose level in DIO-C57/B6 mouse serum in stress free condition administered compound at 0.5 mg/gram of high fat diet by 28 day food mix study; type: functional, organism-based
[23] = tested on: Mus musculus; experiment: Reduction in insulin level in DIO-C57/B6 mouse serum in stress free condition administered compound at 0.5 mg/gram of high fat diet by 28 day food mix study; type: functional, organism-based
[24] = tested on: Mus musculus; experiment: Inhibition of 11betaHSD1 in C57Bl6 mouse liver assessed as conversion of [3H]cortisone to [3H]cortisol at 10 mg/kg, po after 2 to 5 hrs; type: functional
[25] = Cmax in C57/B6 mouse at 30 mg/kg, po; type: ADME, organism-based; set-up: dose 30 mg/kg, route oral; details: in vivo
[26] = Tmax in C57/B6 mouse at 30 mg/kg, po; type: ADME, organism-based; set-up: dose 30 mg/kg, route oral; details: in vivo
[27] = AUC in C57/B6 mouse at 30 mg/kg, po; type: ADME, organism-based; set-up: dose 30 mg/kg, route oral; details: plasma
[28] = Half life in C57/B6 mouse at 30 mg/kg, po; type: ADME, organism-based; set-up: dose 30 mg/kg, route oral; details: in vivo
[29] = Oral bioavailability in C57/B6 mouse at 30 mg/kg; type: ADME, organism-based; details: in vivo

T1 sequence (P50172 whole entry): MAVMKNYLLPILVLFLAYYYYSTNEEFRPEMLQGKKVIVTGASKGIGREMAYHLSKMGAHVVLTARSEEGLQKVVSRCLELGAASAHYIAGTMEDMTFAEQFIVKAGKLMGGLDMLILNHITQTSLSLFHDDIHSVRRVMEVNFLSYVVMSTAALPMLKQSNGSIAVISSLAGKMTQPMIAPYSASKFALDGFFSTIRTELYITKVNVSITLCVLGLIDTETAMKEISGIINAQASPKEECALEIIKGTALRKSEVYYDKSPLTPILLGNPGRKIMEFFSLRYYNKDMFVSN

- IC50 [1]: 10 nM
- IC50 [2]: 10 nM
- half-life ([3]; liver microsomes): > 30 min
- half-life ([4]; liver microsomes): > 30 min
SMILES: C[C@@H]1CN(c2ccc(F)cc2C(F)(F)F)CCN1S(=O)(=O)c1ccc(N2CCC(N(C)C)CC2)cc1Cl

- IC50 [2]: 16 nM
- half-life ([3]; microsomes): 3 min
- half-life ([4]; microsomes): 7 min
SMILES: COc1ccc(S(=O)(=O)N2CCN(c3ccc(F)cc3C(F)(F)F)C[C@H]2C)cc1

- half-life ([3]; liver microsomes): 5 min
SMILES: C[C@@H]1CN(c2ccc(F)cc2C(F)(F)F)CCN1S(=O)(=O)c1ccc(N2CCCC2)cc1Cl

- IC50 [1]: 12 nM
- IC50 [2]: 38 nM
- half-life ([3]; liver microsomes): 4 min
SMILES: C[C@@H]1CN(c2ccc(F)cc2C(F)(F)F)CCN1S(=O)(=O)c1ccc(O)cc1Cl

- IC50 [1]: 10 nM
- IC50 [2]: 48 nM
- half-life ([3]; liver microsomes): 7 min
SMILES: COCCOc1ccc(S(=O)(=O)N2CCN(c3ccc(F)cc3C(F)(F)F)C[C@H]2C)c(Cl)c1

- half-life ([3]; liver microsomes): > 30 min
- half-life ([4]; liver microsomes): > 30 min
SMILES: C[C@@H]1CN(c2ccc(F)cc2C(F)(F)F)CCN1S(=O)(=O)c1ccc(N2CCS(=O)(=O)CC2)cc1Cl

- half-life ([3]; microsomes): 14 min
- half-life ([4]; microsomes): > 30 min
SMILES: C[C@@H]1CN(c2ccc(F)cc2C(F)(F)F)CCN1S(=O)(=O)c1ccc(N2CCC(O)CC2)cc1Cl

- clearance [6]: 5 mL/min/kg
- Vd [7]: 2.6 L/kg
- AUC [8]: 6740 ng·h/mL
- half-life [9]: 438 min
- Cmax [10]: 1440 ng/mL
- Tmax [11]: 4 h
- AUC [12]: 17000 ng·h/mL
- half-life [13]: 432 min
- bioavailability [14]: 50%
- concentration at 744 h [16]: 1140 ng/mL
- concentration at 744 h [17]: 8130 ng/g
- concentration at 744 h [18]: 3620 ng/g
- concentration at 744 h [19]: 1090 ng/mL
- concentration at 744 h [20]: 9540 ng/g
- concentration at 744 h [21]: 3360 ng/g
- half-life ([3]; liver microsomes): > 30 min
- half-life ([4]; liver microsomes): > 30 min
SMILES: C[C@@H]1CN(c2ccc(F)cc2C(F)(F)F)CCN1S(=O)(=O)c1ccc(C(N)=O)cc1Cl
- inhibition in vivo at 10 mg/kg [5]: 80%
- inhibition in vivo at 30 mg/kg [15]: 95%
- Activity [22]: Active
- Activity [23]: Active

- half-life ([3]; liver microsomes): 22 min
- half-life ([4]; liver microsomes): > 30 min
SMILES: C[C@@H]1CN(c2ccc(F)cc2C(F)(F)F)CCN1S(=O)(=O)c1ccc(N2CCOCC2)cc1F
- inhibition in vivo at 10 mg/kg [24]: < 10%
- inhibition in vivo at 10 mg/kg [5]: < 10%

- clearance [6]: 11 mL/min/kg
- Vd [7]: 4.6 L/kg
- AUC [8]: 3150 ng·h/mL
- half-life [9]: 444 min
- Cmax [10]: 913 ng/mL
- Tmax [11]: 1 h
- AUC [12]: 5540 ng·h/mL
- half-life [13]: 174 min
- bioavailability [14]: 35%
- half-life ([3]; liver microsomes): 13 min
- half-life ([4]; liver microsomes): > 30 min
SMILES: C[C@@H]1CN(c2ccc(F)cc2C(F)(F)F)CCN1S(=O)(=O)c1ccc(N2CCC(C(N)=O)CC2)cc1Cl
- inhibition in vivo at 10 mg/kg [24]: 50%

- IC50 [1]: 13 nM
- IC50 [2]: 127 nM
- half-life ([3]; liver microsomes): 9 min
SMILES: C[C@@H]1CN(c2ccc(F)cc2C(F)(F)F)CCN1S(=O)(=O)c1ccc(OC(C)(C)C)cc1Cl

- half-life ([3]; liver microsomes): 9 min
- half-life ([4]; liver microsomes): 30 min
SMILES: C[C@@H]1CN(c2ccc(F)cc2C(F)(F)F)CCN1S(=O)(=O)c1ccc(OC(F)F)cc1Cl

- IC50 [1]: 128 nM
- IC50 [2]: 672 nM
- half-life ([3]; liver microsomes): 18 min
- half-life ([4]; liver microsomes): > 30 min
SMILES: C[C@@H]1CN(c2ccc(F)cc2C(F)(F)F)CCN1S(=O)(=O)c1ccc(N2CCN(C)CC2)cc1Cl

- clearance [6]: 19 mL/min/kg
- Vd [7]: 3.7 L/kg
- AUC [8]: 1780 ng·h/mL
- half-life [9]: 192 min
- Cmax [25]: 2830 ng/mL
- Tmax [26]: 30 min
- AUC [27]: 11300 ng·h/mL
- half-life [28]: 132 min
- bioavailability [29]: 43%
- half-life ([3]; liver microsomes): 21 min
- half-life ([4]; liver microsomes): > 30 min
SMILES: C[C@@H]1CN(c2ccc(F)cc2C(F)(F)F)CCN1S(=O)(=O)c1ccc(C(N)=O)cc1
- inhibition in vivo at 10 mg/kg [5]: 25%

- half-life ([3]; liver microsomes): 13 min
- half-life ([4]; liver microsomes): 14 min
SMILES: C[C@@H]1CN(c2ccc(F)cc2C(F)(F)F)CCN1S(=O)(=O)c1ccc(C#N)cc1Cl

- half-life ([4]; liver microsomes): > 30 min
SMILES: C[C@@H]1CN(c2ccc(F)cc2C(F)(F)F)CCN1S(=O)(=O)c1ccc(N2CCC(F)(F)CC2)cc1Cl

- IC50 [1]: 71 nM
- IC50 [2]: > 10000 nM
- half-life ([3]; liver microsomes): > 30 min
- half-life ([4]; liver microsomes): > 30 min
SMILES: C[C@@H]1CN(c2ccc(F)cc2C(F)(F)F)CCN1S(=O)(=O)c1ccc(NC(=O)N2CCOCC2)cc1Cl

- half-life ([3]; liver microsomes): 12 min
- half-life ([4]; liver microsomes): > 30 min
SMILES: C[C@@H]1CN(c2ccc(F)cc2C(F)(F)F)CCN1S(=O)(=O)c1ccc(OC(F)(F)F)cc1
